Experimental data published in ChEMBL document CHEMBL1649280, “Activity of the novel peptide arminin against multiresistant human pathogens shows the considerable potential of phylogenetically ancient organisms as drug sources” (Antimicrob Agents Chemother, 2009).
The source made the active and inactive calls. The calls are words filed in the database; no cut-off is given here.

Legend:
Enterococcus faecium [1] = experiment: Antibacterial activity against vancomycin-resistant Enterococcus faecium 354 after 2 hrs
Enterococcus faecium [2] = experiment: Antibacterial activity against vancomycin-resistant Enterococcus faecium G70 after 2 hrs
Enterococcus faecalis = experiment: Antibacterial activity against vancomycin-resistant Enterococcus faecalis ATCC 51299 after 2 hrs; type: functional
Klebsiella pneumoniae [3] = experiment: Antibacterial activity against vancomycin-resistant ESBL-producing Klebsiella pneumoniae ATCC 700603 after 2 hrs; type: functional
Klebsiella pneumoniae [4] = experiment: Antibacterial activity against vancomycin-resistant ESBL-producing Klebsiella pneumoniae GF1 after 2 hrs; type: functional
Klebsiella pneumoniae [5] = experiment: Antibacterial activity against vancomycin-resistant ESBL-producing Klebsiella pneumoniae GF7 after 2 hrs; type: functional
[6] = Toxicity in human RBC assessed as hemolysis at 250 uM after 1 hr; type: cell-based; conditions: erythrocyte
How it was run: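 Human red blood cells were exposed to peptide serially diluted twofold from 250 μM in 50 mM sodium phosphate-150 mM NaCl, pH 7.4, for 1 h. Distilled water gave maximal lysis; buffer with peptide solvent gave spontaneous lysis. Absorbance of diluted supernatants was read at 405 nm. Values are means of two independent experiments, each in duplicate.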

Staphylococcus aureus [7] = experiment: Antibacterial activity against Staphylococcus aureus ATCC 12600 by microdilution susceptibility assay in presence of 75 mM of sodium chloride; type: functional
How it was run: (§1)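 Microdilution susceptibility assay in 10 mM sodium phosphate buffer, pH 7.4, with NaCl at 0, 75, 150 or 200 mM. Activity is expressed relative to the activity in buffer without NaCl, which is set to 1. Values are means with standard deviations of two independent experiments, each run in duplicate.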

Staphylococcus aureus [8] = experiment: Antibacterial activity against Staphylococcus aureus ATCC 12600 assessed as destruction and detachment of peripheral cell wall at 410 uM after 1.5 hrs by transmission electron microscopy; type: functional, organism-based
How it was run: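 S. aureus grown to OD₆₀₀ 0.1, washed twice in 10 mM sodium phosphate pH 7.4 with 1% tryptic soy broth, concentrated to OD₆₀₀ 3.0 (~10⁸ bacteria/ml). Incubated with peptide at 41 or 410 μM for 1.5 h at 37°C with rocking; solvent-only control. CFU plated as growth check. Rest fixed 2 h 1:1 with 10% glutaraldehyde, examined by transmission electron microscopy.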

Staphylococcus aureus [9] = experiment: Antibacterial activity against Staphylococcus aureus ATCC 12600 by microdilution susceptibility assay in presence of 200 mM of sodium chloride; type: functional, organism-based
How it was run: (§2)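 Microdilution susceptibility assay in 10 mM sodium phosphate pH 7.4 with 0, 75, 150 or 200 mM NaCl. Activity relative to 0 mM NaCl (set to 1). Mean with standard deviation of two independent experiments, each in duplicate.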

Escherichia coli [10] = experiment: Antibacterial activity against vancomycin-resistant ESBL-producing Escherichia coli E9 after 2 hrs; type: functional
Escherichia coli [11] = experiment: Antibacterial activity against Escherichia coli DH5alpha by microdilution susceptibility assay in presence of 75 mM of sodium chloride; type: functional, DH5[alpha]
How it was run: as §1

Priestia megaterium [12] = experiment: Antibacterial activity against Bacillus megaterium ATCC 14581 by microdilution susceptibility assay in presence of 200 mM of sodium chloride; type: functional, organism-based
How it was run: as §2

Priestia megaterium [13] = experiment: Antibacterial activity against Bacillus megaterium ATCC 14581 after 2 hrs; type: functional
Staphylococcus aureus [14] = experiment: Antibacterial activity against Staphylococcus aureus ATCC 12600 after 2 hrs; type: functional
Enterococcus faecium [15] = experiment: Antibacterial activity against vancomycin-resistant Enterococcus faecium 356 after 2 hrs
Staphylococcus aureus [16] = experiment: Antibacterial activity against methicillin-resistant Staphylococcus aureus ATCC 33393 after 2 hrs; type: functional
Escherichia coli [17] = experiment: Antibacterial activity against Escherichia coli DH5alpha by microdilution susceptibility assay in presence of 200 mM of sodium chloride; type: functional, organism-based; conditions: DH5[alpha]
How it was run: as §2

Staphylococcus aureus [18] = experiment: Antibacterial activity against methicillin-resistant Staphylococcus aureus 344 after 2 hrs; type: functional
Staphylococcus aureus [19] = experiment: Antibacterial activity against methicillin-resistant Staphylococcus aureus ATCC 43300 after 2 hrs; type: functional
Escherichia coli [20] = experiment: Antibacterial activity against Escherichia coli DH5alpha after 2 hrs; type: functional, DH5[alpha]
Priestia megaterium [21] = experiment: Antibacterial activity against Bacillus megaterium ATCC 14581 by microdilution susceptibility assay in presence of 75 mM of sodium chloride; type: functional
How it was run: as §1

Staphylococcus aureus [22] = experiment: Antibacterial activity against methicillin-resistant Staphylococcus aureus after 2 hrs
Enterococcus faecium [23] = experiment: Antibacterial activity against vancomycin-resistant Enterococcus faecium G71 after 2 hrs
Escherichia coli [24] = experiment: Antibacterial activity against vancomycin-resistant ESBL-producing Escherichia coli E4 after 2 hrs; type: functional
Staphylococcus aureus [25] = experiment: Antibacterial activity against methicillin-resistant Staphylococcus aureus 358 after 2 hrs; type: functional

## H-KPWRFRRAIRRVRWRKVAPYIPFVVKTVGKK-OH
Enterococcus faecium [1]
  LD90: 0.2 µM
Enterococcus faecium [1]; Enterococcus faecium, 354, 2 h
  MBC: 0.4 µM
Enterococcus faecium [2]
  LD90: 0.2 µM
Enterococcus faecium [2]; Enterococcus faecium, G70, 2 h
  MBC: 0.4 µM
Enterococcus faecalis
  LD90: 0.8 µM
Enterococcus faecalis; Enterococcus faecalis, ATCC 51299, 2 h
  MBC: 1.6 µM
Klebsiella pneumoniae [3]
  LD90: 0.2 µM
Klebsiella pneumoniae [3]; Klebsiella pneumoniae, ATCC 700603, 2 h
  MBC: 0.8 µM
Klebsiella pneumoniae [4]
  LD90: 0.2 µM
Klebsiella pneumoniae [4]; Klebsiella pneumoniae, GF1, 2 h
  MBC: 0.4 µM
Klebsiella pneumoniae [5]
  LD90: 0.2 µM
Klebsiella pneumoniae [5]; Klebsiella pneumoniae, GF7, 2 h
  MBC: 0.4 µM
[6]
  Activity: Non-toxic
Staphylococcus aureus [7]
  fold change (FC): 4
Staphylococcus aureus [8]
  Activity: Active
Staphylococcus aureus [9]
  Activity: Active
Escherichia coli [10]
  LD90: 0.05 µM
Escherichia coli [10]; Escherichia coli, E9, 2 h
  MBC: 0.2 µM
Escherichia coli [11]
  fold change (FC): 2
Priestia megaterium [12]
  Activity: Active
Priestia megaterium [13]
  LD90: 0.01 µM
Priestia megaterium [13]; Priestia megaterium, ATCC 14581, 2 h
  MBC: 0.1 µM
Staphylococcus aureus [14]
  LD90: 0.05 µM
Staphylococcus aureus [14]; Staphylococcus aureus, ATCC 12600, 2 h
  MBC: 0.4 µM
Enterococcus faecium [15]
  LD90: 0.2 µM
Enterococcus faecium [15]; Enterococcus faecium, 356, 2 h
  MBC: 0.8 µM
Staphylococcus aureus [16]
  LD90: 0.2 µM
Staphylococcus aureus [16]; Staphylococcus aureus, ATCC 33393, 2 h
  MBC: 0.4 µM
Escherichia coli [17]
  Activity: Active
Staphylococcus aureus [18]
  LD90: 0.2 µM
Staphylococcus aureus [18]; Staphylococcus aureus, 344, 2 h
  MBC: 0.8 µM
Staphylococcus aureus [19]
  LD90: 0.2 µM
Staphylococcus aureus [19]; Staphylococcus aureus, ATCC 43300, 2 h
  MBC: 0.4 µM
Escherichia coli [20]
  LD90: 0.1 µM
Escherichia coli [20]; Escherichia coli, DH5[alpha], 2 h
  MBC: 0.2 µM
Priestia megaterium [21]
  fold change (FC): 4
Staphylococcus aureus [22]
  LD90: 0.2 µM
Staphylococcus aureus [22]; Staphylococcus aureus, 2 h
  MBC: 0.8 µM
Enterococcus faecium [23]
  LD90: 0.2 µM
Enterococcus faecium [23]; Enterococcus faecium, G71, 2 h
  MBC: 0.4 µM
Escherichia coli [24]
  LD90: 0.1 µM
Escherichia coli [24]; Escherichia coli, E4, 2 h
  MBC: 0.4 µM
Staphylococcus aureus [25]
  LD90: 0.2 µM
Staphylococcus aureus [25]; Staphylococcus aureus, 358, 2 h
  MBC: 0.4 µM
